In ChEMBL document CHEMBL1155794, “Novel N1-substituted 1,3-dihydro-2H-benzimidazol-2-ones as potent non-nucleoside reverse transcriptase inhibitors” (Bioorg Med Chem, 2008):
pEC50, pIC50: −log10 of the molar value.

How the values were obtained:
[1] = Selectivity index, ratio of CC50 for human MT4 cells to EC50 for HIV1 3B; format: toxicity, cell-based; settings: read-out: Ratio CC50/EC50
[2] = Cytotoxicity against human MT4 cells; format: cell-based
Outline: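 MT-4 cell viability measured after exposure to compound dilutions; CC50 taken as concentration lowering viability by 50%.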

[3] = target: Human immunodeficiency virus type 1 reverse transcriptase (Human immunodeficiency virus 1, UniProt Q72547); assay: Inhibition of HIV1 reverse transcriptase RNA-dependent DNA polymerase activity assessed as incorporation of radioactive dTTP into poly(rA)/oligo(DT)
[4] = system: Human immunodeficiency virus 1; assay: Antiviral activity against HIV1 3B in human MT4 cells assessed as virus-induced cytopathogenicity after 5 days; format: functional, organism-based; settings: Human immunodeficiency virus 1, 3B, MT4, 120 h
Outline: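 MT-4 cells infected and treated with serial dilutions, incubated at 37 °C for 5 days; viable cell count determined; EC50 = concentration reducing virus-induced cytopathicity by 50%.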

Row | Compound | pIC50 [3] | pEC50 [4] | selectivity ratio [1] | CC50 [2] [µM]
1 | Cc1cc(C)cc(Cn2c(=O)[nH]c3ccc(Cl)cc32)c1 | – | – | 281 | –
2 | Cc1cc(C)cc(S(=O)(=O)n2c(=O)[nH]c3ccc(Cl)cc32)c1 | – | – | 17800 | –
3 | O=c1[nH]c2ccc(Cl)cc2n1Cc1c(F)cccc1F | – | – | > 1890 | > 424
4 | Cc1cc(C)cc(Cn2c(=O)[nH]c3ccc(C(F)(F)F)cc32)c1 | 6.55 | 6.37 | 88 | 37.4
5 | Fc1cc(F)cc(Cn2c(=S)[nH]c3ccc(Cl)cc32)c1 | 6.80 | < 6.13 | 2 | 1.2
6 | O=c1[nH]c2cc(F)c(Cl)cc2n1Cc1cc(F)cc(F)c1 | 8.52 | < 4.47 | – | > 400
7 | CC(=O)n1c(=O)n(Cc2cc(F)cc(F)c2)c2cc(Cl)ccc21 | 4.41 | 5.78 | 24 | 40.4
8 | Cc1cc(C)cc(Cn2c(=O)[nH]c3ccc(C)cc32)c1 | 4.11 | 7.12 | 11 | 0.856
9 | Cc1ccc2[nH]c(=O)n(Cc3cc(F)cc(F)c3)c2c1 | < 3.40 | < 4.14 | < 1 | 73
10 | CC(=O)n1c(=O)n(Cc2cc(C)cc(C)c2)c2cc(Cl)ccc21 | < 4.00 | 7.93 | 614 | 7.18
11 | Cc1cc(C)cc(Cn2c(=S)[nH]c3ccc(Cl)cc32)c1 | 7.34 | 7.12 | 4 | 0.305
12 | Cc1cc(C)cc(S(=O)(=O)n2c(=O)[nH]c3cc(F)c(Cl)cc32)c1 | 6.80 | 6.35 | 310 | 140
13 | Cc1cc(C)cc(Cn2c(=O)[nH]c3cc(F)c(Cl)cc32)c1 | < 4.00 | 6.03 | > 438 | > 410
14 | O=C1Nc2ccc(Cl)cc2[C@@](C#CC2CC2)(C(F)(F)F)O1 [EFAVIRENZ] | – | – | – | > 6
15 | Cc1ccnc2c1NC(=O)c1cccnc1N2C1CC1 [NEVIRAPINE] | – | – | – | > 15

Now from value to molecule, other results behind:

Row | pIC50 [3] | pEC50 [4] | Compound | selectivity ratio [1] | CC50 [2] [µM]
16 | 7.00 | 8.20 | Cc1cc(C)cc(S(=O)(=O)n2c(=O)[nH]c3ccc(C)cc32)c1 | > 48900 | > 308
17 | 5.89 | 6.71 | Cc1ccc2[nH]c(=O)n(S(=O)(=O)c3c(F)cccc3F)c2c1 | 11 | 2.22
18 | 7.77 | 5.26 | O=c1[nH]c2ccc(C(F)(F)F)cc2n1Cc1c(F)cccc1F | > 77 | > 424
19 | 6.70 | 7.19 | Cc1ccc2[nH]c(=O)n(S(=O)(=O)c3cc(F)cc(F)c3)c2c1 | 360 | 23.4
20 | 7.00 | 6.54 | O=c1[nH]c2ccc(Cl)cc2n1Cc1cc(F)cc(F)c1 | > 1470 | > 424
21 | – | 6.13 | Fc1cccc(F)c1Cn1c(=S)[nH]c2ccc(Cl)cc21 | 8 | 5.95
22 | 4.52 | 5.81 | O=c1[nH]c2ccc(Cl)cc2n1S(=O)(=O)c1c(F)cccc1F | 124 | 194
23 | < 4.00 | 6.27 | CC(=O)n1c(=O)n(Cc2c(F)cccc2F)c2cc(Cl)ccc21 | 190 | 102
24 | 6.85 | 4.54 | O=c1[nH]c2cc(F)c(Cl)cc2n1Cc1c(F)cccc1F | 9 | 267
25 | 7.00 | 7.16 | O=c1[nH]c2ccc(Cl)cc2n1S(=O)(=O)c1cc(F)cc(F)c1 | 2930 | 202
26 | < 4.00 | 4.73 | Cc1ccc2[nH]c(=O)n(Cc3c(F)cccc3F)c2c1 | 13 | 236
